What was measured:
[1] = Binding affinity to 5'-CCGAGTCCATACG-3' DNA (unknown origin) assessed as increase in fluorescence intensity at 200 nM by florescence assay relative to control
Summary of the method: (§1)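 Steady-state fluorescence of 200 nM pyrene conjugates mixed with target oligonucleotide duplex in 5 mM Na phosphate buffer, pH 7.0, 1% v/v DMF. Excitation at 345 nm, emission read at 386 nm. Measured at room temperature without oxygen removal. Intensity is compared with that of the conjugate alone.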

[2] = Binding affinity to 5'-CGTATGGACTCGG-3' DNA (unknown origin) assessed as increase in fluorescence intensity at 200 nM by florescence assay relative to control; summary of the method: as §1
[3] = Binding affinity to 5'-biotin-labeled GCTAGTC-CAGGCTTTTGCCTGGACTAGC-3' DNA (unknown origin) by surface plasmon resonance assay
Summary of the method: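 Biacore SPR at 25 °C. Biotinylated hairpin DNA is captured on a streptavidin SA chip. Polyamides are diluted from 4 mM DMSO stocks into HBS-EP (10 mM HEPES […], 0.15 M NaCl, 3 mM EDTA, 0.005% P20) with 0.1% DMSO, which is also the running buffer. Samples are injected at 5 μL/min over 6.25 nM–4 μM. Regeneration uses running buffer or 10 mM glycine-HCl, pH 1.5. KD is obtained by model fitting.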

CC(=O)Nc1cn(C)c(C(=O)Nc2cn(C)c(C(=O)Nc3cc(C(=O)Nc4cc(C(=O)NCC[C@@H](NC(=O)CCCc5ccc6ccc7cccc8ccc5c6c78)C(=O)Nc5cn(C)c(C(=O)Nc6cc(C(=O)Nc7cc(C(=O)Nc8cc(C(=O)NCCC(=O)NCCCN(C)C)n(C)c8)n(C)c7)n(C)c6)n5)n(C)c4)n(C)c3)n2)n1
fold change (FC) [1]: 7 | fold change (FC) [2]: 7 | Kd [3]: 1.74 µM

CN(C)CCCNC(=O)CCNC(=O)c1cc(NC(=O)c2cc(NC(=O)c3cc(NC(=O)c4nc(NC(=O)CCCNC(=O)c5cc(NC(=O)c6cc(NC(=O)c7nc(NC(=O)c8nc(NC(=O)CCNC(=O)CCCc9ccc%10ccc%11cccc%12ccc9c%10c%11%12)cn8C)cn7C)cn6C)cn5C)cn4C)cn3C)cn2C)cn1C
fold change (FC) [1]: 3 | fold change (FC) [2]: 3 | Kd [3]: > 10 µM

CN(C)CCCNC(=O)CCNC(=O)c1cc(NC(=O)c2cc(NC(=O)c3cc(NC(=O)c4nc(NC(=O)CCCNC(=O)c5cc(NC(=O)c6cc(NC(=O)c7nc(NC(=O)c8nc(NC(=O)CCNC(=O)CCNC(=O)CCCc9ccc%10ccc%11cccc%12ccc9c%10c%11%12)cn8C)cn7C)cn6C)cn5C)cn4C)cn3C)cn2C)cn1C
fold change (FC) [1]: 3 | fold change (FC) [2]: 3 | Kd [3]: > 10 µM

CC(=O)Nc1cn(C)c(C(=O)Nc2cn(C)c(C(=O)Nc3cc(C(=O)Nc4cc(C(=O)NCC[C@@H](NC(=O)CCNC(=O)CCCc5ccc6ccc7cccc8ccc5c6c78)C(=O)Nc5cn(C)c(C(=O)Nc6cc(C(=O)Nc7cc(C(=O)Nc8cc(C(=O)NCCC(=O)NCCCN(C)C)n(C)c8)n(C)c7)n(C)c6)n5)n(C)c4)n(C)c3)n2)n1
fold change (FC) [1]: 4 | fold change (FC) [2]: 4 | Kd [3]: 0.0173 µM
